In PMC6437634 (Acta Pharmaceutica Sinica. B, 2018):
pIC50: −log10 of the molar value.

What was measured:
FGFR1 kinase = FGFR1 kinase (Homo sapiens, UniProt P11362); assay: ELISA kinase assay FGFR1; type: biochemical
[1] = In vitro metabolic stability, human liver microsomal intrinsic clearance; type: in vitro ADME; details: liver microsomes, pH 7.4
How it was run: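 Human liver microsomes (0.5 mg/mL) were preincubated 5 min at 37 °C with 1 μmol/L test compound in 0.1 mol/L phosphate buffer pH 7.4 with EDTA and MgCl2. NADPH started the reaction. Samples taken at 0, 5, 10 and 30 min at 37 °C were quenched with equal-volume cold acetonitrile and centrifuged. Remaining parent compound was quantified by LC–MS/MS.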

CYP3A4 = CYP3A4 (Homo sapiens, UniProt P08684); assay: CYPs direct inhibition CYP3A4; type: in vitro ADME; details: liver microsomes, pH 7.4
CYPs = assay: CYP time-dependent inhibition; type: in vitro ADME, human; details: kobs lower than 200 (10^-4/min) considered no TDI inhibition

FGFR1 kinase, sequence (P11362 22-822): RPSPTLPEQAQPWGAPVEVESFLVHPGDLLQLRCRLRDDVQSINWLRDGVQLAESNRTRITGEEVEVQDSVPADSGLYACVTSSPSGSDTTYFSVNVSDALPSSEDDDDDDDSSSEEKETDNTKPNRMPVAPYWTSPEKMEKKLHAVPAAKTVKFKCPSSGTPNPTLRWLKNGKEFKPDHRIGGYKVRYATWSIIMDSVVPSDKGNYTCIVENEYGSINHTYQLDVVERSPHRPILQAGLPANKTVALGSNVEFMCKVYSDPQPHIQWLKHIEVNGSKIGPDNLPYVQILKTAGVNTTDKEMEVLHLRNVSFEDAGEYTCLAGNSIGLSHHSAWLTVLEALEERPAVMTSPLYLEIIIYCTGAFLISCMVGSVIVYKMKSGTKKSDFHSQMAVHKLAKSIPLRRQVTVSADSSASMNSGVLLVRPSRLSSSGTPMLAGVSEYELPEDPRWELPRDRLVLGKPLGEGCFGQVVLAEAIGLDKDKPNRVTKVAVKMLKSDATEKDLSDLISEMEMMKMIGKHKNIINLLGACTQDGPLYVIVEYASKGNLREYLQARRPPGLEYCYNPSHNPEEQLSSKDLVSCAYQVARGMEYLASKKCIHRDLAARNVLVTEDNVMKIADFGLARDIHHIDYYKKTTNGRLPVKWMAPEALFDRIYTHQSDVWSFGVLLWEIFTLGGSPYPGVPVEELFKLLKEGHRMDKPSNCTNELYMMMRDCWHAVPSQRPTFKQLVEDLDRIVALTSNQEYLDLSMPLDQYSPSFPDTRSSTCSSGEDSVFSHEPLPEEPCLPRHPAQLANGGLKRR
CYP3A4, sequence (P08684 whole entry): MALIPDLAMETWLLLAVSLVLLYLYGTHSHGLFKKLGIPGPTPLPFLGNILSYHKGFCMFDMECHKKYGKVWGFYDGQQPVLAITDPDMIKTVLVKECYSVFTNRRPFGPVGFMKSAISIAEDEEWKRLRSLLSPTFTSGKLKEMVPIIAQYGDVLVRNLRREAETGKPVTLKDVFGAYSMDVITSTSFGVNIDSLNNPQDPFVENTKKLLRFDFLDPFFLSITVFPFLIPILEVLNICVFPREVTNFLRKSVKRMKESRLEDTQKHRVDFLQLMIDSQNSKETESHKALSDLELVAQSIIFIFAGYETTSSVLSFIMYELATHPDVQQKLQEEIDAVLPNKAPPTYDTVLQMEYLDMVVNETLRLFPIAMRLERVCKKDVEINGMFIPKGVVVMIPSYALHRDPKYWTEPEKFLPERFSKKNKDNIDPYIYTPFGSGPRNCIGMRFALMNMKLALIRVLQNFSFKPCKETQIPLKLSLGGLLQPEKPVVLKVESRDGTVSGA

| microsomal CLint at 1 μmol/L [1] [µL/min/mg] | inhibition at 20 min, 10 μmol/L (CYP3A4) [%] | FGFR1 enzymatic inhibitory activity (in words) (FGFR1 kinase) | SMILES | other results |
| --- | --- | --- | --- | --- |
| – | – | – | COc1cc(CCc2cnc3ccn(S(=O)(=O)c4ccccc4)c3n2)cc(OC)c1 [Compound 5, 3-(3,5-Dimethoxyphenethyl)-5-(phenylsulfonyl)-5H-pyrrolo[2,3-b]pyrazine] | FGFR1 inhibition ratio (FGFR1 kinase; at 0.1 μmol/L): about 75% |
| – | – | – | COc1cc(OC)c(Cl)c(CCc2cnc3ccn(S(=O)(=O)c4ccccc4)c3n2)c1Cl [Compound 7, 3-(2,6-Dichloro-3,5-dimethoxyphenethyl)-5-(phenylsulfonyl)-5H-pyrrolo[2,3-b]pyrazine] | pIC50 (FGFR1 kinase): 7.85 |
| 38 | 96 | – | COc1cc(CCc2cnc3ccn(S(=O)(=O)c4c[nH]cn4)c3n2)cc(OC)c1 [Compound 12, 5-((1H-Imidazol-4-yl)sulfonyl)-3-(3,5-dimethoxyphenethyl)-5H-pyrrolo[2,3-b]pyrazine] | TDI (time-dependent inhibition), CYPs affected (CYPs): No inhibition |
| 212 | 88 | single digit nanomolar activity | COc1cc(CCc2cnc3ccn(S(=O)(=O)c4cn(C)cn4)c3n2)cc(OC)c1 [Compound 20] | – |
| 50 | 90 | picomolar range | COc1cc(OC)c(Cl)c(CCc2cnc3ccn(S(=O)(=O)c4c[nH]cn4)c3n2)c1Cl [Compound 29] | TDI (time-dependent inhibition), CYPs affected (CYPs): No inhibition |
| – | – | decreased dramatically | CCOc1cccc(CCc2cnc3ccn(S(=O)(=O)c4cn(C)cn4)c3n2)c1 [Compound 30, 3-(3-Ethoxyphenethyl)-5-((1-methyl-1H-imidazol-4-yl)sulfonyl)-5H-pyrrolo[2,3-b]pyrazine] | – |
| – | – | – | COc1cc(CCc2cnc3ccn(S(=O)(=O)c4cn(C)cn4)c3n2)c(F)c(OC)c1 [Compound 32, 3-(2-Fluoro-3,5-dimethoxyphenethyl)-5-((1-methyl-1H-imidazol-4-yl)sulfonyl)-5H-pyrrolo[2,3-b]pyrazine] | pIC50 (FGFR1 kinase): 9.40 |

| SMILES | microsomal CLint at 1 μmol/L [1] [µL/min/mg] | inhibition at 20 min, 10 μmol/L (CYP3A4) [%] | FGFR1 enzymatic inhibitory activity (in words) (FGFR1 kinase) | other results |
| --- | --- | --- | --- | --- |
| COc1cc(CCc2cnc3ccn(S(=O)(=O)c4cn(CCF)cn4)c3n2)c(F)c(OC)c1 [Compound 33, 3-(2-Fluoro-3,5-dimethoxyphenethyl)-5-((1-(2-fluoroethyl)-1H-imidazol-4-yl)sulfonyl)-5H-pyrrolo[2,3-b]pyrazine] | – | – | equipotent enzymatic activity as compound 32 | – |
| COc1cc(OC)c(F)c(/C=C/c2cnc3ccn(S(=O)(=O)c4cn(C)cn4)c3n2)c1F [Compound 34, (E)-3-(2,6-Difluoro-3,5-dimethoxystyryl)-5-((1-methyl-1H-imidazol-4-yl)sulfonyl)-5H-pyrrolo[2,3-b]pyrazine] | – | – | equipotent enzymatic activity as compound 32 | – |
